In data set [1] the test system is HepG2. The data set can be described thus: Protection against AfB1-induced toxicity in human HepG2 cells assessed as increase in live cell area measured after 48 hrs by calcein-AM/Hoechst 33342 staining based high-content imaging analysis. The data set is classed as functional.
The test system of data set [2] is HepG2. The data set can be described thus: Increase in live cell area in human HepG2 cells measured after 48 hrs by calcein-AM/Hoechst 33342 staining based high-content imaging analysis. The data set is classed as functional.
For data set [3], the system named is HepG2. In words: Protection against AfB1-induced toxicity in human HepG2 cells assessed as live cell area at 50 uM measured after 48 hrs by calcein-AM/Hoechst 33342 staining based high-content imaging analysis relative to control. The data set is classed as functional.
Data set [4] concerns HepG2. The data set can be described thus: Protection against AfB1-induced toxicity in human HepG2 cells assessed as live cell area at 12.5 uM measured after 48 hrs by calcein-AM/Hoechst 33342 staining based high-content imaging analysis relative to control. The data set is classed as functional.
Data set [5] relates to HepG2. The data set can be described thus: Protection against AfB1-induced toxicity in human HepG2 cells assessed as increase in live cell area at >12.5 uM measured after 48 hrs by calcein-AM/Hoechst 33342 staining based high-content imaging analysis relative to control. The data set is classed as functional.
Data set [6] has as its system HepG2. The data set can be described thus: Protection against AfB1-induced toxicity in human HepG2 cells assessed as increase in live cell area at >0.5 uM measured after 48 hrs by calcein-AM/Hoechst 33342 staining based high-content imaging analysis relative to control. The data set is classed as functional.
In data set [7] the test system is HepG2. In words: Toxicity in human HepG2 cells measured after 48 hrs by calcein-AM/Hoechst 33342 staining based high-content imaging analysis. The following applies: hepg2, 48 h. The data set is classed as cell-based.
Data set [8] concerns HepG2. The data set can be described thus: Protection against AfB1-induced toxicity in human HepG2 cells assessed as live cell area at 0.5 uM measured after 48 hrs by calcein-AM/Hoechst 33342 staining based high-content imaging analysis relative to control. The data set is classed as functional.
For data set [9], the system named is HepG2. In words: Protection against AfB1-induced toxicity in human HepG2 cells assessed as increase in live cell area at >5 uM measured after 48 hrs by calcein-AM/Hoechst 33342 staining based high-content imaging analysis relative to control. The data set is classed as functional.
For data set [10], the system named is HepG2. In words: Protection against AfB1-induced toxicity in human HepG2 cells assessed as live cell area at 5 uM measured after 48 hrs by calcein-AM/Hoechst 33342 staining based high-content imaging analysis relative to control. The data set is classed as functional.
Data set [11] concerns HepG2. The data set can be described thus: Protection against AfB1-induced morphological changes in 3D-spheroids of human HepG2 cells up to 10 uM measured after 3 days by calcein-AM/Hoechst 33342 staining based microscopic analysis. The data set is classed as functional, cell-based. Put shortly:
(§1)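 HepG2 spheroids: 1000 cells/well in ultralow-attachment plates, grown 4 days to tight spheroids, then test compounds (10 μM) plus AfB1 in complete EMEM for 3 further days. Calcein AM/Hoechst staining and high-content imaging of viability and live spheroid size. Live cell area relative to DMSO vehicle-only spheroids; n = 3.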

Data set [12] has as its system HepG2. The data set can be described thus: Protection against AfB1-induced toxicity in 3D-spheroids of human HepG2 cells assessed as live cell area at 10 uM measured after 3 days by calcein-AM/Hoechst 33342 staining based high-content imaging analysis relative to control. The data set is classed as functional. In short, it runs like this:
as §1

Activity calls are given as the source filed them. No cut-off for these calls is given here.

In the case of `CC(=O)N[C@@H](CS)C(=O)O`, the outcome in the data set with HepG2 [1] and in the data set with HepG2 [2] was Active.
As to `COc1cc(C(=O)c2ccccc2)ccc1O`, the “%max” value with HepG2 [3] was 60.2%.
Turning to `COc1cc(C(O)c2ccccc2)ccc1O` (centres undefined), in the data set on HepG2 [3], the “%max” value was 41%.
With `COc1ccc(C(=O)c2ccccc2)c(O)c1` [OXYBENZONE], the “%max” value in the data set on HepG2 [4] is on record as 61.6%. In the data set on HepG2 [5], the result was inactive.
`COc1cc(OC)c2c(O)c3c(=O)cc(C)oc3cc2c1` [RUBROFUSARIN B]: the outcome in the data set with HepG2 [6] was inactive. Besides, the Activity result in the data set with HepG2 [7] is reported as “Toxic”. The “%max” value in the data set on HepG2 [8] is 64.9%.
As for `COc1cc(O)c2c(=O)oc3cc(O)c(O)cc3c2c1`, in the data set on HepG2 [7], the Activity result was “Toxic”. For the same compound, in the data set on HepG2 [3], the “%max” value was 65.7%.
Turning to `COC1=C(O)c2c(O)cc(C)c3c(O)cc(O)c(c23)C1=O`, in the data set on HepG2 [9], the result was inactive. Also, the “%max” value in the data set with HepG2 [10] was 20.5%.
In the case of `COc1ccc(C(=O)NCc2cccnc2)c(O)c1`, the result in the data set with HepG2 [6] was inactive. Besides, in the data set on HepG2 [8], the “%max” value is reported as 33.5%.
`COc1cc(O)c2c(=O)c3ccccc3oc2c1`: the result in the data set with HepG2 [9] was inactive. In the data set with HepG2 [10], the “%max” value was 63.9%. In addition, the Activity entry with HepG2 [7] is on record as “Toxic”; in the data set with HepG2 [12] it was 72%. In addition, the outcome in the data set with HepG2 [11] was Active.
For `COc1ccc(C(=O)c2ccc(OC)cc2O)c(O)c1`, the “%max” value with HepG2 [3] is recorded as 53.9%.
Regarding `Cc1cc(O)cc2oc(=O)c3c(O)cc(O)cc3c12` [ALTERNARIOL], the outcome in the data set on HepG2 [6] was inactive. In addition, the “%max” value in the data set with HepG2 [8] was 15.2%.
With `COc1cc(O)c2c(=O)oc3cc(O)cc(C)c3c2c1`, the Activity result is listed as “Non-Toxic” in the data set on HepG2 [7] and 95% in the data set on HepG2 [12]. In the data set with HepG2 [11], the result was Active. The “%max” value with HepG2 [3] is 67%.
`CC(C)c1nc(CN(C)C(=O)N[C@H](C(=O)N[C@@H](Cc2ccccc2)C[C@H](O)[C@H](Cc2ccccc2)NC(=O)OCc2cncs2)C(C)C)cs1` [RITONAVIR]: the result with HepG2 [6] was inactive. Moreover, the “%max” value in the data set with HepG2 [8] was 72%.
In the case of `Cc1c(-c2cnccn2)ssc1=S`, the outcome in the data set with HepG2 [1] and with HepG2 [2] was Active.
Turning to `COc1cc(O)cc(OC)c1`, the outcome in the data set with HepG2 [9] was inactive. For the same compound, the “%max” value with HepG2 [10] was 37%.
Regarding `COC(=O)c1cc(O)cc(OC)c1C(=O)c1c(O)cc(C)cc1OC`, the “%max” value with HepG2 [3] was 68.3%.

Values taken from ChEMBL document CHEMBL4392876, “Natural-Product-Inspired Compounds as Countermeasures against the Liver Carcinogen Aflatoxin B1” (J Nat Prod, 2019).
